Tests used:
[1] = target: Beta-lactamase (Pseudomonas aeruginosa (strain ATCC 15692 / PAO1 / 1C / PRS 101 / LMG12228)) (UniProt P24735); assay: Inhibition of ampD, ampDh2, ampDh3 and ampG deficient Pseudomonas aeruginosa PAO1 AmpC harboring pZY0901 conferring resistance to gentamycin assessed as nitrocefin hydrolyzed per mg of protein at 120 uM by UV spectrophotometry
Method in brief: (§1)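 Cells cultured with or without 120 μM CCCP; crude extracts made by sonication; β-lactamase measured by UV spectrophotometry with 100 μM nitrocefin substrate at 30°C; specific activity as nmol nitrocefin hydrolyzed per min per mg protein (BCA, BSA standard); triplicate, averaged.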

[2] = target: Beta-lactamase (Pseudomonas aeruginosa (strain ATCC 15692 / PAO1 / 1C / PRS 101 / LMG12228)) (UniProt P24735); assay: Inhibition of ampD, ampDh2 and ampDh3 deficient Pseudomonas aeruginosa PAO1 AmpC assessed as nitrocefin hydrolyzed per mg of protein at 120 uM by UV spectrophotometry; method in brief: as §1
[3] = target: Beta-lactamase (Pseudomonas aeruginosa (strain ATCC 15692 / PAO1 / 1C / PRS 101 / LMG12228)) (UniProt P24735); assay: Inhibition of ampD, ampDh2, ampDh3 and ampG deficient Pseudomonas aeruginosa PAO1 AmpC assessed as nitrocefin hydrolyzed per mg of protein at 120 uM by UV spectrophotometry; method in brief: as §1

Chain of Beta-lactamase (Pseudomonas aeruginosa (strain ATCC 15692 / PAO1 / 1C / PRS 101 / LMG12228)) (P24735 27-397 limits assumed): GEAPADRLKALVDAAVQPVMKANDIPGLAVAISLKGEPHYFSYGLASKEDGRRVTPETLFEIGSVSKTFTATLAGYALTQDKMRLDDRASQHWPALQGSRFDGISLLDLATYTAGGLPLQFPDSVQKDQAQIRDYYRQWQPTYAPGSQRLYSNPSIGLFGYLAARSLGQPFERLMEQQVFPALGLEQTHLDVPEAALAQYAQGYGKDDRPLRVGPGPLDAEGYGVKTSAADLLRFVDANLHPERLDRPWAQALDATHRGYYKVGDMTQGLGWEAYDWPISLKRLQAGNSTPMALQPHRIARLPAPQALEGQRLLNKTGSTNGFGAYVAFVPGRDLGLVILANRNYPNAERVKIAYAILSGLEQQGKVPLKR

Compound `N#CC(C#N)=NNc1cccc(Cl)c1` has an Activity [1] of 2800 nmol/min, an Activity [2] of 1220 nmol/min and an Activity [3] of 3 nmol/min.

Reference: ChEMBL document CHEMBL1687785, “ampG gene of Pseudomonas aeruginosa and its role in β-lactamase expression” (2010)
